pIC50: −log10 of the molar value. Activity calls are given as the source filed them. No cut-off for these calls is given here.

One assay relates to DU-145. The assay is described as follows: Anticancer activity against human DU145 cells assessed as growth inhibition at 50 uM after 48 hrs by SRB assay. Format: functional. Conditions: DU-145, 48 h, read-out: GI. A digest of the protocol:
(§1)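 Cells exposed to test compounds at 50 µM for 48 h. Read-out is percent growth inhibition, with SEM given. 5-Fluorouracil and adriamycin serve as reference agents.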
(In general: The SRB assay estimates cell density from bound dye.)

Assay [1] concerns the target T1, Signal transducer and activator of transcription 5A (Homo sapiens) (UniProt P42229).
T1 sequence (whole entry): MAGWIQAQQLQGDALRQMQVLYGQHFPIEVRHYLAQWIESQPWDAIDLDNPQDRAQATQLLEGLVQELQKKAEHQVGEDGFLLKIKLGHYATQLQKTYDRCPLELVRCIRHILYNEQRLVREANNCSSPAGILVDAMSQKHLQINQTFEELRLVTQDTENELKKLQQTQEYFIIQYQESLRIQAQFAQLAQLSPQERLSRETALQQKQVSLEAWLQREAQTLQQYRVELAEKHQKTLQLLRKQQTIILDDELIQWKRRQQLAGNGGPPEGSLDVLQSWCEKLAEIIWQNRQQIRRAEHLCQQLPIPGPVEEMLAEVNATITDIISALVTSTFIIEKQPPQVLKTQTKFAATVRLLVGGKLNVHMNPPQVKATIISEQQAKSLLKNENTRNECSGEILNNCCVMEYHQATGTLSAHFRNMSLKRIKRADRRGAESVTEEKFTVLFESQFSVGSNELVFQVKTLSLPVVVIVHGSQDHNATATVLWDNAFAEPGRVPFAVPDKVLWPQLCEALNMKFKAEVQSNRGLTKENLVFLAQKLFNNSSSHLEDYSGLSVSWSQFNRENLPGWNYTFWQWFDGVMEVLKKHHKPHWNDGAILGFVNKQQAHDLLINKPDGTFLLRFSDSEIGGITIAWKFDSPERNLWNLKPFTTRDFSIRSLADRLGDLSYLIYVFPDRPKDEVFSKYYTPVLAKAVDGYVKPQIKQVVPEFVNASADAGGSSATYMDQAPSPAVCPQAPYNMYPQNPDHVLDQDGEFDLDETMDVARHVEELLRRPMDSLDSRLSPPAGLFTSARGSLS
As to the kind of experiment: Inhibition of STAT5 protein expression in p53-deficient human HL60 cells at 20 to 50 uM after 6 hrs by Western blot analysis. Particulars: HL-60. Format: cell-based.

Assay [2] relates to HL-60. As to the kind of experiment: Inhibition of STAT3beta protein expression in p53-deficient human HL60 cells at 20 to 50 uM after 6 hrs by Western blot analysis. Format: cell-based. (In western blotting, separated proteins are transferred to a membrane and probed.)
The test system of another assay is SW-620. As to the kind of experiment: Anticancer activity against human SW620 cells assessed as growth inhibition at 50 uM after 48 hrs by SRB assay. Format: functional. Conditions: SW-620, 48 h, read-out: GI. In short, it runs like this:
as §1

Assay [3] deals with HL-60. As to the kind of experiment: Anticancer activity against human HL60 cells after 48 hrs by MTT assay. Format: functional, cell-based. Conditions: HL-60, 48 h. In short, it runs like this: (§2)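 Cell proliferation measured by MTT. Cells are incubated with each analog for 48 h at the indicated concentrations, then MTT reduction is read as an index of viability. OD of the untreated control is taken as 100% viability, and IC50 is derived from this.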
(In general: Formazan colour is commonly taken as a measure of viable cells.)

The test system of assay [4] is HL-60. As to the kind of experiment: Inhibition of NF-kappaB p50 subunit protein expression in p53-deficient human HL60 cells at 50 uM after 6 hrs by Western blot analysis. It is filed as cell-based. A digest of the protocol:
(§3)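 HL-60 cells treated with or without compound (20 and 50 µM) for 6 h. Total cell lysates (70 µg protein) are run on 10% SDS–PAGE and immunoblotted for NF-κB p50 and p65.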

The subject of assay [5] is HL-60. The assay is described as follows: Induction of apoptosis in p53-deficient human HL60 cells assessed as apoptotic cells at 50 uM after 6 hrs by FITC-conjugated annexinV/PI-based flow cytometric analysis (reference value: 5 %). Format: functional. A digest of the protocol: (§4)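 HL-60 cells incubated with each analog at 50 µM for 6 h, stained with annexin V-FITC/propidium iodide and analysed by flow cytometry. Lower right quadrant is apoptotic, upper right post-apoptotic, upper left necrotic. Three experiments, with representative dot plots shown.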

Another assay concerns HEp-2. As to the kind of experiment: Anticancer activity against human Hep2 cells assessed as growth inhibition at 50 uM after 48 hrs by SRB assay. Format: functional. Conditions: HEp-2, 48 h, read-out: GI. In short, it runs like this: as §1
Assay [6] relates to HL-60. As to the kind of experiment: Inhibition of STAT3alpha protein expression in p53-deficient human HL60 cells at 20 to 50 uM after 6 hrs by Western blot analysis. Format: cell-based.
Assay [7] deals with Transcription factor p65 (Homo sapiens) (UniProt Q04206). The assay is described as follows: Inhibition of NF-kappaB p65 subunit protein expression in p53-deficient human HL60 cells at 20 uM after 6 hrs by Western blot analysis. Format: cell-based. Particulars: HL-60. A digest of the protocol: as §3
Chain of Transcription factor p65 (Homo sapiens) (Q04206 whole entry): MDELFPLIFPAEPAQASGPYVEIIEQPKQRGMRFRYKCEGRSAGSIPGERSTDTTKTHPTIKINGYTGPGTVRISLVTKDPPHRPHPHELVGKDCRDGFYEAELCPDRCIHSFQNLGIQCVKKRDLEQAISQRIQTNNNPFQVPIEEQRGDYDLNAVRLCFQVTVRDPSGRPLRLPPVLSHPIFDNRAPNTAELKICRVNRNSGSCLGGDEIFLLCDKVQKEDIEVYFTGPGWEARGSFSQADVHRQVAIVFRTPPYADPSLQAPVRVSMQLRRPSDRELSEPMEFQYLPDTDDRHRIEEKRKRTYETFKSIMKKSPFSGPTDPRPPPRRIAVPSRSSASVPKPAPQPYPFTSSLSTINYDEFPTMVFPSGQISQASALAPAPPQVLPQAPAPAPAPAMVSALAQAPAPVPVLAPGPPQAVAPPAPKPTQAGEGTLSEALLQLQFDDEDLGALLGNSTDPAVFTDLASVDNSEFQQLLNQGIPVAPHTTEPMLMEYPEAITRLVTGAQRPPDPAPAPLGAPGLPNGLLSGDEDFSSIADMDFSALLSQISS
The target of assay [8] is T1, Signal transducer and activator of transcription 5A (Homo sapiens). The assay is described as follows: Inhibition of STAT5 Tyr694/699 phosphorylation in p53-deficient human HL60 cells at 20 to 50 uM after 6 hrs by Western blot analysis. Particulars: HL-60. It is filed as cell-based.
For assay [9], the target named is Signal transducer and activator of transcription 3 (Homo sapiens) (UniProt P40763). As to the kind of experiment: Inhibition of STAT3 Ser727 phosphorylation in p53-deficient human HL60 cells at 20 to 50 uM after 6 hrs by Western blot analysis. Format: cell-based. Particulars: HL-60.
Chain of Signal transducer and activator of transcription 3 (Homo sapiens) (P40763 whole entry): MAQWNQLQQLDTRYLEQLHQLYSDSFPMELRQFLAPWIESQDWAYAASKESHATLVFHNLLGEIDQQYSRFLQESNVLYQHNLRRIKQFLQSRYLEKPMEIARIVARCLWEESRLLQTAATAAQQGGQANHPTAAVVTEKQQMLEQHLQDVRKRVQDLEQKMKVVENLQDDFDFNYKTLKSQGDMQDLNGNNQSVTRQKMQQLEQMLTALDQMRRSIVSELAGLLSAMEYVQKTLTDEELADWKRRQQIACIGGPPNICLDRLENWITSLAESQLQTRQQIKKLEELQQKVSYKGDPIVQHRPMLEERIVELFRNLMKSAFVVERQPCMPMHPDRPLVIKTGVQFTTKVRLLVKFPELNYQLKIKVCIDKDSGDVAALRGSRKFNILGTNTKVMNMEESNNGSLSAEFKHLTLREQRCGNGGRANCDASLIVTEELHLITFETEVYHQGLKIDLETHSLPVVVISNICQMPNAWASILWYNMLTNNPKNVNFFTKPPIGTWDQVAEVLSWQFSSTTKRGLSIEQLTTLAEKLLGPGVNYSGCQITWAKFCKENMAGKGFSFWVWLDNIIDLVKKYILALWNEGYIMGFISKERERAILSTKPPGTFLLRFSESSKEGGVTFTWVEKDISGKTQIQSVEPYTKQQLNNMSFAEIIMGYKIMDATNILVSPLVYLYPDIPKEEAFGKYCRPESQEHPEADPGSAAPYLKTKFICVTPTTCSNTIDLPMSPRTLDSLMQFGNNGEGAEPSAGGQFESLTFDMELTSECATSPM
The test system of another assay is HT-29. As to the kind of experiment: Anticancer activity against human HT-29 cells assessed as growth inhibition at 50 uM after 48 hrs by SRB assay. Particulars: HT-29, 48 h, read-out: GI. It is filed as functional. A digest of the protocol: as §1
Assay [10] concerns HL-60. The assay is described as follows: Induction of apoptosis in p53-deficient human HL60 cells assessed as post-apoptotic cells at 50 uM after 6 hrs by FITC-conjugated annexinV/PI-based flow cytometric analysis (reference value: 1 %). It is filed as functional. A digest of the protocol:
as §4

Assay [11] can be described thus: Cytotoxicity against human HGF cells after 48 hrs by MTT assay. Format: cell-based. A digest of the protocol: as §2
Assay [12] deals with Signal transducer and activator of transcription 3 (Homo sapiens) (UniProt P40763). As to the kind of experiment: Inhibition of STAT3 Thr705 phosphorylation in p53-deficient human HL60 cells at 20 to 50 uM after 6 hrs by Western blot analysis. Format: cell-based. Particulars: HL-60.

In general, inhibition refers to the percentage by which the read-out fell short of the control. The term pIC50 denotes −log10 of the IC50, conventionally taken in molar units. A high value points to a small IC50. As for `CCCC(=O)O[C@@H]1CC[C@@]2(C)[C@@H](CC[C@]3(C)[C@@H]2C(=O)C=C2[C@@H]4[C@@H](C)[C@H](C)CC[C@]4(C)CC[C@]23C)[C@@]1(C)C(=O)O`, the inhibition of growth at 50 µM with DU-145 is 93%; with SW-620, 97%; in the assay on HEp-2 it was 98%; in the assay with HT-29, 96%. In addition, the inhibition entry (in assay [1]; with HL-60 [2]; in the assay with HL-60 [4]; in the assay with HL-60 [6]; in [8]; in [9]) was “Active” throughout. In [12], the inhibition result is “Active”. Besides, the pIC50 in the assay on HL-60 [3] was 4.96; in [11], 4.10. Besides, the Activity in the assay on HL-60 [5] came to 32%; in the assay on HL-60 [10], 48%. Besides, the inhibition in assay [7] came out at 90%.

The values are drawn from ChEMBL document CHEMBL1932969, “Acyl derivatives of boswellic acids as inhibitors of NF-κB and STATs” (Bioorg Med Chem Lett, 2012).
